Xi reactivation: X-chromosome reactivation activator | activation, % at 7.58 µM | 360,000 tested, 0.055% active | XiGFP mouse fibroblasts, % GFP-positive cells imaging, 3 d; cells co-treated with 5-aza-dC sensitizer; scaled so ellipticine positive control = 100%;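 active = mean normalized replicate activation at least 10% and every replicate at or above 10%; inconclusive = only one of the two criteria met; inactive = mean below 10% and not all replicates reach 10%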;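 also: 0% = median of on-plate neutral control wells and 100% = ellipticine 6 µM median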
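System: XiGFP fibroblasts, SV40-immortalized. Medium: DMEM plus 5-aza-dC sensitizer. Doses: single point. Timing: 3 d treatment, 15 min room-temperature fixation. Control set: ellipticine 6 µM.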
TWEAK Fn14 block: inhibitors of TWEAK-Fn14 interaction signaling; TWEAK-stimulated Fn14 reporter cells, luciferase luminescence, 8 h; inhibition, % at 10 µM; 360,000 tested, 2% active; in the data active = inhibition above about 50%
TROY NFkB inh: TROY signaling inhibition | 360,000 tested, 0.98% active | Q293 LMP1-TROYcd NF-kB luciferase reporter, 4 h | inhibition, % at 10 µM;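 active = compounds whose plate-normalised and pattern-corrected inhibition of the luciferase reporter signal at the single screening dose is 50% or more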
LGR2 antag: inhibitors of bursicon-induced Drosophila LGR2 receptor cAMP signaling | HEK293 LGR2, CRE-luciferase, bursicon-stimulated, 4 h | inhibition, % at 9.99 µM | 380,000 tested, 0.35% active | AID 720647;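 active = drop in luminescence signal, shown as inhibition above about 50% in the replicate tests, limit read from the data, passing the limit was not always enough; inconclusive = probably only some replicates passing the limit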;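 also: agonist challenge used bursicon conditioned medium at about half maximal strength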
FN deposit inh: fibronectin deposition inhibition. AH1F fibroblasts, Alexa488-fibronectin deposition fluorescence, overnight. inhibition, % at 12.6 µM. 350,000 tested, 0.086% active;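 active = mean inhibition across replicates of 30% or more, regardless of how many single replicates reach that level; inconclusive = mean under 30% yet at least half of replicates reach 30%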;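 also: positive control wells lacked labelled fibronectin entirely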
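Material: AH1F fibroblast monolayer depositing Alexa488-labelled fibronectin into matrix | Input: 10000 AH1F cells/well | Medium: DMEM plus 2% serum, read in PBS | Reagent: Alexa488-fibronectin, 24 nM final in well | Compound dosing: One dose per compound, pinned | Schedule: 1 h adhesion, overnight exposure | Measured by: Fluorescence at 485 nm excitation, 525 nm emission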
EWS-Fli inh: blocks EWS/Fli oncoprotein-driven transcription; inhibition, % at 12.6 µM; A673 NR0B1-luciferase reporter, viability-normalised; AID 651661; 350,000 tested, 0.67% active;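 active = mean inhibition of at least 50% after viability correction, with every replicate also passing that limit; inconclusive = mean reaches 50% but only one of two replicates passes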;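 also: firefly luciferase signal divided by Alamar Blue viability fluorescence both relative to DMSO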
* marks the source's active call; other numbers are inactive results; ? = inconclusive; . = no result shown; ! = not active in a repeat. In the library only some 2.3% were active in any assay of this set; here they are far more common.

SMILES | Xi reactivation | TWEAK Fn14 block | TROY NFkB inh | LGR2 antag | FN deposit inh | EWS-Fli inh
C/C=C/c1ccc(C2[C@@H]3CN(C(=O)C4CC4)C[C@H]2N3)cc1 (stereo not given in full) | 0 | . | . | 21 | 1 | 5
CCCCn1c(=O)c(C(=O)NCc2ccncc2)c(O)c2ccccc21 | . | 56* | 23 | . | . | .
Cc1ccc(C(=O)C2CN(C)CC2C(=O)c2ccc(C)cc2)cc1 (stereo not given) | . | -3 | 42 | . | . | .
CC(C)CCn1c(N)c(C(=O)NCc2cccs2)c2nc3ccccc3nc21 | . | 63* | 68* | 27 | . | 13
COc1cc(OC)c(OC)cc1CN1CCN(C(=O)Cc2ccccc2)CC1 | 0 | 97* | 5 | 4 | 0 | 8
C[C@H](CO)N1C[C@H](C)[C@@H](CN(C)C(=O)Oc2ccccc2)OCc2ccccc2-c2c(n(C)c3ccccc23)C1=O | 0 | . | . | . | 4 | .
O=c1[nH]c2ccccc2n1C1CCN(C(c2ccccc2OC(F)(F)F)c2nnnn2Cc2ccccc2)CC1 (stereo not given) | 0 | 61* | 61* | 61* | 7 | 2
COc1cc(/C=C/c2nc3ccccc3c(=O)n2-c2ccc(O)cc2)ccc1O | 0 | 54* | 27 | 16 | 6 | 23
C=C1C(=O)O[C@H]2[C@H]1[C@H](OC(=O)CC(=O)O[C@@H]1C[C@@H](C)[C@@H]3C=CC(=O)[C@@]3(C)[C@H]3OC(=O)C(=C)[C@H]13)C[C@@H](C)[C@H]1C=CC(=O)[C@]12C | 0 | 17 | -15 | -7 | -12 | 4
CN(C)c1ccc(/C=C/[N+](=O)[O-])cc1 | 1 | -8 | 12 | . | 0 | -1
O=C1C(=O)c2cccc3cccc1c23 | 1 | 8 | 22 | 8 | -6 | 26
O=C(Cc1ccccc1)N1CCCCN2[C@H](CO)[C@@H](c3ccc(C#Cc4ccccc4)cc3)[C@H]2C1 | 0 | . | . | -6 | . | .
COCCNC(=O)c1c(NC(=O)c2ccc(Br)o2)n(Cc2ccccc2)c2nc3ccccc3nc12 | 0 | 58* | 68* | 15 | 0 | 4
CSCCC(c1nnnn1C1CCCCC1)N1CCC(n2c(=O)[nH]c3ccccc32)CC1 (stereo not given) | 0 | 15 | 13 | 12 | 6 | 22
CC1CCC[C@H](O)CCCCCc2cc(O)cc(O)c2C(=O)O1 (stereo not given in full) | 0 | -6 | -5 | 4 | -10 | -5
CC(=O)N1C[C@@H]2N[C@H](C1)C2c1ccccc1 (stereo not given in full) | 1 | . | . | . | -6 | .
COc1cc2c(cc1OC)CN(c1ccc([N+](=O)[O-])c(C(F)(F)F)c1)CC2 | 0 | 74* | 19 | 93* | 6 | 1
CCCN1[C@@H]2c3ccc(-c4ccc(F)cc4)c(=O)n3C[C@H]1[C@H](CO)[C@H]2C(=O)OC | 0 | . | . | -9 | . | -4
C=CCN1[C@@H]2CN(C(=O)NC(C)C)C[C@H]1C2c1ccccc1 (stereo not given in full) | 0 | . | . | . | -5 | .
O=C(c1cccc([N+](=O)[O-])c1)C12CN3CN(CN(C3)C1)C2 | 0 | 10 | 3 | 15 | 2 | 0
CN(C)c1ccc(/C=C/C=C2/C(=O)NC(=O)N(c3ccccc3)C2=O)cc1 | 0 | 92* | 5 | . | 1 | 57*
CN1C[C@@H]2N[C@H](C1)C2c1ccc(Br)cc1 (stereo not given in full) | 0 | . | . | . | -5 | .
CC(C)(O)C(=O)Nc1ccc([N+](=O)[O-])c(C(F)(F)F)c1 | . | -6 | -4 | 8 | . | -4
CC=Cc1ccc2n(c1=O)C[C@H]1[C@H](CO)[C@@H](C(=O)N(C)C)N[C@@H]21 (mixture of isomers) | 0 | . | . | -6 | -4 | -6
CC1=CC2OC3CC4OC(=O)C=CC=CC(C(C)O)OCC(O)C5(C)OC5C(=O)OCC2(CC1O)C4(C)C31CO1 (stereo not given) | 0 | 99* | 83* | 102* | 29 | 45
SMILES | Xi reactivation | TWEAK Fn14 block | TROY NFkB inh | LGR2 antag | FN deposit inh | EWS-Fli inh
CC(C)c1oc(=O)cc2c1[C@@H](O)[C@H]1OC(=O)[C@@]3(C)C[C@@H](O)[C@@H](O)[C@@]2(C)C13 (stereo not given in full) | 0 | 88* | 38 | 78* | 5 | 49
N=Cc1c(O)n(-c2ccc(C34CC5CC(CC(C5)C3)C4)cc2)c(=O)[nH]c1=O | 0 | 67* | 54* | 8 | -13 | .
O=c1[nH]c2ccccc2n1C1CCN(C(CCc2ccccc2)c2nnnn2C2CCCCC2)CC1 (stereo not given) | 0 | 69* | 53* | 94* | . | 0
Cc1ccc(C(=O)C2CN3CCC2CC3)cc1 (stereo not given) | . | 84* | . | . | . | .
C=C1C(=O)O[C@@H]2C[C@@H](C)[C@@H]3C4OC4C(=O)[C@@]3(C)[C@@H](O)[C@H]12 (stereo not given in full) | 2 | 97* | 15 | 85* | 12 | 73*
COc1ccc2c(c1OC)CN1CCc3cc4c(cc3C1C2)OCO4 (stereo not given) | 0 | -8 | 10 | 26 | 6 | 10
COC(=O)C1=C(c2ccc(F)cc2OCc2ccccc2)C[C@@H]2CC[C@H]1N2C(=O)N1CCC(O)(c2ccc(Cl)cc2)CC1 | -1 | 56* | -2 | 8 | 2 | 7
CSCCC(c1nnnn1-c1c(C)cccc1C)N1CCC(n2c(=O)[nH]c3ccccc32)CC1 (stereo not given) | 0 | 38 | 36 | 93* | -1 | 22
Cc1cccc(N2C(=O)NC(=O)/C(=C\C=C\c3ccco3)C2=O)c1 | 0 | -13 | 4 | 15 | -4 | 67*
COc1ccc(S(=O)(=O)NC(CC(=O)N2CCC3(CC2)OCCO3)c2ccco2)cc1 (stereo not given) | . | 90* | 15 | . | . | .
C[C@H]1CCC/C=C/C2C[C@H](O)CC2[C@H](O)/C=C/C(=O)O1 (stereo not given in full) | . | 57* | -63 | . | . | .
CCCCCn1c(=O)c(C(=O)Nc2ccccc2S(N)(=O)=O)c(O)c2ccccc21 | 0 | 59* | 36 | 26 | 23 | 16
C[C@H]1C/C=C/[C@H]2[C@H](O)[C@H](C)[C@@](C)(O)[C@H]3[C@H](Cc4ccccc4)NC(=O)[C@]32[C@H](O)/C=C/[C@](C)(O)C1 | . | -10 | -2 | . | . | .
NC(=O)c1c(Br)n(C2OC(CO)C(O)C2O)c2ncnc(N)c12 (stereo not given) | 1 | 18 | 10 | 7 | 10 | 32
CC1=CC2OC3CC4OC(=O)C=CC=CC(=O)OCCC(C)C(O)C(=O)OCC2(CC1)C4(C)C31CO1 (stereo not given) | 1 | 101* | 85* | . | -1 | 19

Compound activity from PubChem.
